One assay has as its target Cannabinoid receptor 2 (Homo sapiens, UniProt P34972). Briefly: Displacement of [3H]CP-55940 from human CB2 receptor. In a few lines:
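HEK cells transfected with human recombinant CB2 used for competition binding against [3H]CP-55,940 (Kd 0.31 nM) at 0.084 nM with increasing test compound concentrations; Ki derived from IC50 via Cheng-Prusoff equation; means of at least three separate experiments run in duplicate.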
A general note: Loss of bound radioactivity is the signal in a displacement assay; it reports binding, not function.
Sequence of Cannabinoid receptor 2 (P34972 whole entry): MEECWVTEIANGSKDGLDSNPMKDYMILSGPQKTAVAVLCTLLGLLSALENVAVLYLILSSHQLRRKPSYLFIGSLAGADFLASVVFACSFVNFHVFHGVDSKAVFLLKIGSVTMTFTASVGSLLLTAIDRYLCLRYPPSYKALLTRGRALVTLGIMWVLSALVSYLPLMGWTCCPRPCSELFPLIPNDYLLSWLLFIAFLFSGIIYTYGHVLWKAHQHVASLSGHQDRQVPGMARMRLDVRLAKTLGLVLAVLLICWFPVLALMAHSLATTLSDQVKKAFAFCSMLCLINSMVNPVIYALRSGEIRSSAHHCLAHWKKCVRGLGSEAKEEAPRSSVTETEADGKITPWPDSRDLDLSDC
One may read the Ki as a dissociation constant, usually derived from enzyme kinetics or from competition with a known ligand. A lower Ki goes with tighter binding. `CCCCOC(=O)c1cc(O)c(-c2cc(C)cc(C)c2)c(O)c1`: the Ki is above 3.2 µM.

For the compound `COC(=O)c1cc(O)c(-c2cc(C)cc(C)c2)c(OC)c1`, the Ki is above 6.4 µM.

For the compound `CCCCCOC(=O)c1cc(OC)c(-c2cc(C)cc(C)c2)c(OC)c1`, the Ki is above 10 µM.

With `COc1cc(C(=O)O)cc(O)c1-c1cc(C)cc(C)c1`, the Ki was above 10 µM.

Turning to `CCCCCOC(=O)c1cc(O)c(-c2cc(C)cc(C)c2)c(OC)c1`, the Ki turned out to be 0.27 µM.

`CCCCCOC(=O)c1cc(O)c(-c2cc(C)cc(C)c2)c(O)c1` yielded a Ki above 1.1 µM.

As for `COC(=O)c1cc(O)c(-c2cc(C)cc(C)c2)c(O)c1`, the Ki was above 4.5 µM.

In the case of `COc1cc(C(=O)O)cc(OC)c1-c1cc(C)cc(C)c1`, the Ki was above 10 µM.

`Cc1cc(C)cc(-c2c(O)cc(C(=O)O)cc2O)c1` returned a Ki above 10 µM.

With `CCCCCOC(=O)c1cc(O)c(-c2ccccc2)c(O)c1`, the Ki was above 4 µM.

The target of another assay is Cannabinoid receptor 1 (Homo sapiens, UniProt P21554). Briefly: Displacement of [3H]CP-55940 from human CB1 receptor.
Sequence of Cannabinoid receptor 1 (P21554 whole entry): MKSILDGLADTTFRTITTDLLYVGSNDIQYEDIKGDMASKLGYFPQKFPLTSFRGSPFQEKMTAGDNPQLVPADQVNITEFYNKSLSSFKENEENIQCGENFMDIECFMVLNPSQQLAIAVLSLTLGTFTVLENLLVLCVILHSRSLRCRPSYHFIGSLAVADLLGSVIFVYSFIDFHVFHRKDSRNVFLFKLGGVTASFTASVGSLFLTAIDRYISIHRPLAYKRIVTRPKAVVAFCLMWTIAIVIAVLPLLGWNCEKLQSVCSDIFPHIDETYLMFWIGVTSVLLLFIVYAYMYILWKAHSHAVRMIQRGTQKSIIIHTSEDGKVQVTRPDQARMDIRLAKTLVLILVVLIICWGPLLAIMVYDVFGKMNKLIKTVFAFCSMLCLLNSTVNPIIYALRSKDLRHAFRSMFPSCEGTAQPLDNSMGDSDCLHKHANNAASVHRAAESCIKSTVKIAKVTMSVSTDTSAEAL
`CCCCOC(=O)c1cc(O)c(-c2cc(C)cc(C)c2)c(O)c1` came in with a Ki of 2.6 µM.

Turning to `COC(=O)c1cc(O)c(-c2cc(C)cc(C)c2)c(OC)c1`, the Ki was above 10 µM.

Compound `CCCCCOC(=O)c1cc(OC)c(-c2cc(C)cc(C)c2)c(OC)c1` came in with a Ki above 10 µM.

In turn, `COc1cc(C(=O)O)cc(O)c1-c1cc(C)cc(C)c1` came in with a Ki above 10 µM.

`CCCCCOC(=O)c1cc(O)c(-c2cc(C)cc(C)c2)c(OC)c1` returned an inhibitory constant (Ki) of 1.4 µM.

Compound `CCCCCOC(=O)c1cc(O)c(-c2cc(C)cc(C)c2)c(O)c1` showed a Ki of 2 µM.

Turning to `COC(=O)c1cc(O)c(-c2cc(C)cc(C)c2)c(O)c1`, the Ki is above 10 µM.

As for `COc1cc(C(=O)O)cc(OC)c1-c1cc(C)cc(C)c1`, the Ki is above 10 µM.

Regarding `Cc1cc(C)cc(-c2c(O)cc(C(=O)O)cc2O)c1`, the Ki is above 10 µM.

In turn, `CCCCCOC(=O)c1cc(O)c(-c2ccccc2)c(O)c1` returned a Ki above 10 µM.

The values above are taken from ChEMBL document CHEMBL1146227, “Metabolically labile cannabinoid esters: a 'soft drug' approach for the development of cannabinoid-based therapeutic drugs” (Bioorg Med Chem Lett, 2007).
